Consider five compounds from PubChem BioAssay AID588836 (Broad Institute, 2011).

The source made the active and inactive calls. How the calls were made is not given here.

For this experiment, the target named is Scavenger receptor class B member 1 (Mus musculus) (UniProt Q61009). Nature of the experiment: inhibitors of SR-BI [3H]CE-HDL uptake, late-stage follow-up, orthogonal assay for SR-BI HDL uptake inhibitor project, wild-type cells, scintillation, powder samples (AID 588836). The conditions noted are these: CHO mSR-BI cells, [3H]cholesteryl ester HDL uptake, at 1 µM, hits give low values. The procedure, abridged: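 Test system – CHO-derived mSR-BI cells lacking LDL receptor, overexpressing murine SR-BI · Incubation – 1 h compound preincubation, then 2 h HDL uptake, 37 °C · Signal – liquid scintillation counting of cell-associated [3H]cholesteryl ester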
Scavenger receptor class B member 1 (Mus musculus), sequence (Q61009 whole entry, looked up): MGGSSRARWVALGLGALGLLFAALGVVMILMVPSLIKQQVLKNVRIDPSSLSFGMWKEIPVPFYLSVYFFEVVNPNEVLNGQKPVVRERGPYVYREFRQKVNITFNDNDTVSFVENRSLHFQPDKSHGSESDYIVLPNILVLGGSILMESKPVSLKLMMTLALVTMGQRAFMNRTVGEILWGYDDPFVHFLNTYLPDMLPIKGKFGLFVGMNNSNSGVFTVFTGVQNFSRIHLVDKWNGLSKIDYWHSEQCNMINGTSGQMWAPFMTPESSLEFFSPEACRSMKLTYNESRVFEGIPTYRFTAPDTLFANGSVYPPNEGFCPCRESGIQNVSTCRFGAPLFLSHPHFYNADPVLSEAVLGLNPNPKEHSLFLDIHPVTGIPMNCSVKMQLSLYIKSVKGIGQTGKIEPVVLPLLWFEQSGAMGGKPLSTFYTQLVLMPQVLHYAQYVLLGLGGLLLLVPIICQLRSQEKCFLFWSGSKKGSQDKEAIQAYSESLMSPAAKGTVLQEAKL

`Cc1ccc2oc(-c3cccc(NC(=O)c4cc(-n5cnnc5)ccc4Cl)c3)nc2c1`: the HDL cholesterol uptake is 54.8%.

`O=C(Nc1ccc(Cl)cc1C(=O)c1ccc(Cl)cc1)c1cc(Br)ccc1NS(=O)(=O)c1ccc(Cl)cc1`: the HDL cholesterol uptake is 85.2% (inactive).

For `CCOC(=O)N1CCC(NC(=O)c2ccc3c(c2)N(Cc2ccc(F)cc2)CCS3)CC1`, the HDL cholesterol uptake was 45.9%.

For `COc1ccc(-c2nnn(CC(=O)N(C3CCCCC3)C(C)C(=O)NC3CCCC3)n2)cc1OC` (stereo not given), the HDL cholesterol uptake was 48.9%.

With `CCC(=O)N1CCc2cc(-c3csc(NC(=O)c4ccco4)n3)ccc21`, the HDL cholesterol uptake was 52.6%.
